# ChEMBL document CHEMBL3425469, “Discovery of imidazo[2,1-b]thiazole HCV NS4B inhibitors exhibiting synergistic effect with other direct-acting antiviral agents” (J Med Chem, 2015)
# Experiments:
# [1] = Cytotoxicity against human HuH7 cells assessed as cell proliferation by cell titer assay; type: cell-based, Huh-7
# Method in brief: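 Huh-7 cells carrying GT1b Con1 bicistronic replicon seeded at 8000 cells/well; compound added at 0.5% DMSO final, 37°C for 72 h. Proliferation read with CellTiter-Fluor reagent per manufacturer; CC50 fitted from concentration-response, average of at least two independent determinations.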
# Hepatitis C virus [2] = test: Antiviral activity against Hepatitis C virus genotype 1b Con1 infected in human HuH7 cells after 72 hrs by luciferase assay; type: functional, cell-based, Hepacivirus hominis; details: genotype 1b Con 1, Huh-7, 72 h
# Method in brief: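 Huh-7 cells stably carrying a genotype 1b Con1 bicistronic luciferase replicon, seeded at 8000 cells/well. Compounds were added at 0.5% DMSO final and incubated at 37°C for 72 h. Read-out was Bright-Glo luciferase, with cell proliferation measured by CellTiter-Fluor. EC50 is the mean of at least two independent runs. Some values are given as percent inhibition at 10 µM.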
# Hepatitis C virus [3] = test: Antiviral activity against Hepatitis C virus genotype 1b Con 1 infected in human HuH7 cells at 10 uM after 72 hrs by luciferase assay; type: functional, Hepacivirus hominis; details: genotype 1b Con 1, Huh-7, 72 h
# Method in brief: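 Huh-7 cells carrying a GT1b Con1 bicistronic luciferase replicon, 8000 cells/well. Compound tested at 10 µM in 0.5% DMSO final, 37°C for 72 h. Replicon signal read as luciferase (Bright-Glo) and reported as percentage inhibition at 10 µM. Cell proliferation measured in parallel with CellTiter-Fluor. Values are the average of at least two independent determinations.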
# Hepatitis C virus [4] = test: Antiviral activity against Hepatitis C virus genotype 1b harboring A156T NS3/4A mutation transfected in human HuH7 cells after 72 hrs by luciferase assay; type: functional, cell-based, Hepacivirus hominis; details: Huh-7, 72 h
# Method in brief: (§1)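 Huh-7 cells were transiently electroporated with genotype 1b replicon RNA carrying the specified mutation and plated at 10000 cells/well. Compounds were added at 0.5% DMSO final for 72 h at 37°C. Read-out was Bright-Glo luciferase. EC50 is the mean of two independent runs within 2-fold of each other. A reference drug EC50 was measured alongside each mutant replicon to validate it.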
# Hepatitis C virus [5] = test: Antiviral activity against Hepatitis C virus genotype 1b harboring H3R NS4B mutation transfected in human HuH7 cells after 72 hrs by luciferase assay; type: functional, cell-based, Hepacivirus hominis; details: Huh-7, 72 h; method in brief: as §1
# Hepatitis C virus [6] = test: Antiviral activity against Hepatitis C virus genotype 1b harboring Q26R mutation transfected in human HuH7 cells after 72 hrs by luciferase assay; type: functional, cell-based, Hepacivirus hominis; details: Huh-7, 72 h; method in brief: as §1
# Hepatitis C virus [7] = test: Antiviral activity against Hepatitis C virus genotype 1b harboring H94R mutation transfected in human HuH7 cells after 72 hrs by luciferase assay; type: functional, cell-based, Hepacivirus hominis; details: Huh-7, 72 h; method in brief: as §1
# Hepatitis C virus [8] = test: Antiviral activity against Hepatitis C virus genotype 1b harboring F98C mutation transfected in human HuH7 cells after 72 hrs by luciferase assay; type: functional, cell-based, Hepacivirus hominis; details: Huh-7, 72 h; method in brief: as §1
# Hepatitis C virus [9] = test: Antiviral activity against Hepatitis C virus genotype 1b harboring V105M mutation transfected in human HuH7 cells after 72 hrs by luciferase assay; type: functional, cell-based, Hepacivirus hominis; details: Huh-7, 72 h; method in brief: as §1
# Hepatitis C virus [10] = test: Antiviral activity against Hepatitis C virus genotype 1b harboring Y93H NS5A mutation transfected in human HuH7 cells after 72 hrs by luciferase assay; type: functional, cell-based, Hepacivirus hominis; details: Huh-7, 72 h; method in brief: as §1
# Hepatitis C virus [11] = test: Antiviral activity against Hepatitis C virus genotype 1b harboring S282T NS5B (active site) mutation transfected in human HuH7 cells after 72 hrs by luciferase assay; type: functional, cell-based, Hepacivirus hominis; details: Huh-7, 72 h; method in brief: as §1
# Hepatitis C virus [12] = test: Antiviral activity against Hepatitis C virus genotype 1b harboring M423I NS5B (thumb 2) mutation transfected in human HuH7 cells after 72 hrs by luciferase assay; type: functional, cell-based, Hepacivirus hominis; details: Huh-7, 72 h; method in brief: as §1
# Hepatitis C virus [13] = test: Antiviral activity against Hepatitis C virus genotype 1b harboring P495A NS5B (thumb 1) mutation transfected in human HuH7 cells after 72 hrs by luciferase assay; type: functional, cell-based, Hepacivirus hominis; details: Huh-7, 72 h; method in brief: as §1
# Hepatitis C virus [14] = test: Antiviral activity against Hepatitis C virus genotype 1b harboring Y448H NS5B (palm) mutation transfected in human HuH7 cells after 72 hrs by luciferase assay; type: functional, cell-based, Hepacivirus hominis; details: Huh-7, 72 h; method in brief: as §1
Structure (SMILES),CC50 [1] [µM],EC50 (Hepatitis C virus [2]) [nM],other results
O=C(c1nc2sc3cc(Br)ccc3n2c1Cl)N1CCN(C2CCCC2)C(=O)C1,> 10,1790,
O=C(c1nc2sccn2c1Cl)N1CCN(C2CCCC2)C(=O)C1,> 10,> 10000,
Cc1cn2c(Cl)c(C(=O)N3CCN(C4CCCC4)C(=O)C3)nc2s1,> 10,,inhibition at 10 µM (Hepatitis C virus [3]): 46%
CC(C)c1cn2c(Cl)c(C(=O)N3CCN(C4CCCC4)C(=O)C3)nc2s1,> 10,1320,
Cc1c(C(C)C)sc2nc(C(=O)N3CCN(C4CCCC4)C(=O)C3)c(Cl)n12,> 10,,inhibition at 10 µM (Hepatitis C virus [3]): 50%
Cc1csc2nc(C(=O)N3CCN(C4CCCC4)C(=O)C3)c(Cl)n12,> 10,,inhibition at 10 µM (Hepatitis C virus [3]): 53%
CC(C)Cc1csc2nc(C(=O)N3CCN(C4CCCC4)C(=O)C3)c(Cl)n12,> 10,740,
O=C(c1nc2sc(Cl)c(C3CC3)n2c1Cl)N1CCN(C2CCCC2)C(=O)C1,> 10,8600,
CC(C)Cc1c(Cl)sc2nc(C(=O)N3CCN(C4CCCC4)C(=O)C3)c(Cl)n12,> 10,6700,
O=C(c1nc2scc(C3CC3)n2c1Cl)N1CCN([C@H]2CC[C@H](O)CC2)C(=O)C1,> 10,890,
O=C(c1nc2scc(C3CC3)n2c1Cl)N1CCN(C2CC=CC2)C(=O)C1,> 10,79,
O=C(c1nc2sc3c(n2c1Cl)CCC3)N1CCN(C2CCCC2)C(=O)C1,> 10,130,
O=C(c1nc2sc3c(n2c1Cl)CCCC3)N1CCN(C2CCCC2)C(=O)C1,> 10,190,
O=C(c1nc2sc3c(n2c1Cl)CCCCC3)N1CCN(C2CCCC2)C(=O)C1,> 10,940,
CC1CCc2c(sc3nc(C(=O)N4CCN(C5CCCC5)C(=O)C4)c(Cl)n23)C1 (configuration not stated),> 10,260,
CC1(C)CCc2c(sc3nc(C(=O)N4CCN(C5CCCC5)C(=O)C4)c(Cl)n23)C1,> 10,1120,
O=C1CCCc2c1sc1nc(C(=O)N3CCN(C4CCCC4)C(=O)C3)c(Cl)n21,> 10,> 10000,
O=C(c1nc2sc3ccccc3n2c1Cl)N1CCN(C2CCCC2)C(=O)C1,> 10,92,
COc1ccc2c(c1)sc1nc(C(=O)N3CCN(C4CCCC4)C(=O)C3)c(Cl)n12,> 10,8630,
O=C(c1nc2sc3cc(Cl)ccc3n2c1Cl)N1CCN(C2CCCC2)C(=O)C1,> 10,1850,
Cc1ccc2c(c1)sc1nc(C(=O)N3CCN(C4CCCC4)C(=O)C3)c(Cl)n12,> 10,300,
O=C(c1nc2sc3ccccc3n2c1Cl)N1CCN([C@H]2CC[C@H](O)CC2)C(=O)C1,> 10,330,
O=C(c1nc2sc3ccccc3n2c1Cl)N1CCN(C2CC=CC2)C(=O)C1,> 10,31,EC50 (Hepatitis C virus [4]): 77 nM; EC50 (Hepatitis C virus [5]): 4.85 µM; EC50 (Hepatitis C virus [6]): 4.96 µM; EC50 (Hepatitis C virus [7]): 6.4 µM; EC50 (Hepatitis C virus [8]): 3.27 µM; EC50 (Hepatitis C virus [9]): 12.5 µM; EC50 (Hepatitis C virus [10]): 19 nM; EC50 (Hepatitis C virus [11]): 25 nM; EC50 (Hepatitis C virus [12]): 32 nM; EC50 (Hepatitis C virus [13]): 22 nM; EC50 (Hepatitis C virus [14]): 33 nM
